ChEMBL document CHEMBL3259728, “Design, synthesis and biological evaluation of some novel substituted quinazolines as antitumor agents” (2014)

Columns and labels:
Format in all cases: functional
T47D = test: Growth inhibition of human T47D cells at 10 uM after 48 hrs by SRB assay; conditions: read-out: GI
In short: (§1)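 NCI-60 primary one-dose screen run at the US NCI, with human tumour lines from nine cancer types. Compound added once at 10^-5 M, followed by 48 h incubation. End point was sulforhodamine B protein staining read spectrophotometrically. Result given as percent growth of treated cells against untreated controls, reported as % growth inhibition.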

[1] = Growth inhibition of human BT549 cells at 10 uM after 48 hrs by SRB assay; conditions: BT-549, 48 h, read-out: GI
In short: (§2)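 NCI primary one-dose screen. A single concentration of 10^-5 M was added to the cell culture, followed by 48 h incubation and an SRB protein-dye endpoint read spectrophotometrically. Results are growth percentage relative to untreated control cells, reported as % growth inhibition.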

[2] = Growth inhibition of human Hs578T cells at 10 uM after 48 hrs by SRB assay; conditions: Hs-578T, read-out: GI; in short: as §1
MCF7 = test: Growth inhibition of human MCF7 cells at 10 uM after 48 hrs by SRB assay; conditions: MCF7, 48 h, read-out: GI; in short: as §1
DU-145 = test: Growth inhibition of human DU145 cells at 10 uM after 48 hrs by SRB assay; conditions: DU-145, 48 h, read-out: GI; in short: as §1
PC-3 = test: Growth inhibition of human PC3 cells at 10 uM after 48 hrs by SRB assay; conditions: PC-3, 48 h, read-out: GI; in short: as §1
[3] = Growth inhibition of human UO31 cells at 10 uM after 48 hrs by SRB assay; conditions: UO-31, 48 h, read-out: GI; in short: as §1
TK-10 = test: Growth inhibition of human TK10 cells at 10 uM after 48 hrs by SRB assay; conditions: TK-10, 48 h, read-out: GI; in short: as §1
SN12C = test: Growth inhibition of human SN12C cells at 10 uM after 48 hrs by SRB assay; conditions: read-out: GI; in short: as §1
CAKI-1 = test: Growth inhibition of human CAKI-1 cells at 10 uM after 48 hrs by SRB assay; conditions: CAKI-1, 48 h, read-out: GI; in short: as §2
ACHN = test: Growth inhibition of human ACHN cells at 10 uM after 48 hrs by SRB assay; conditions: read-out: GI; in short: as §2
A498 = test: Growth inhibition of human A498 cells at 10 uM after 48 hrs by SRB assay; conditions: A498, 48 h, read-out: GI; in short: as §2
786-0 = test: Growth inhibition of human 786-0 cells at 10 uM after 48 hrs by SRB assay; conditions: 786-0, 48 h, read-out: GI; in short: as §2
[4] = Growth inhibition of human NCI-ADR-RES cells at 10 uM after 48 hrs by SRB assay; conditions: read-out: GI; in short: as §1
[5] = Growth inhibition of human OVCAR5 cells at 10 uM after 48 hrs by SRB assay; conditions: OVCAR-5, 48 h, read-out: GI; in short: as §1
[6] = Growth inhibition of human OVCAR3 cells at 10 uM after 48 hrs by SRB assay; conditions: OVCAR-3, 48 h, read-out: GI; in short: as §1
[7] = Growth inhibition of human UACC62 cells at 10 uM after 48 hrs by SRB assay; conditions: UACC-62, 48 h, read-out: GI; in short: as §1
SK-MEL-2 = test: Growth inhibition of human SK-MEL-2 cells at 10 uM after 48 hrs by SRB assay; conditions: SK-MEL-2, 48 h, read-out: GI; in short: as §1
MDA-MB-435 = test: Growth inhibition of human MDA-MB-435 cells at 10 uM after 48 hrs by SRB assay; conditions: MDA-MB-435, 48 h, read-out: GI; in short: as §1
M14 = test: Growth inhibition of human M14 cells at 10 uM after 48 hrs by SRB assay; conditions: M14, 48 h, read-out: GI; in short: as §1
Malme-3M = test: Growth inhibition of human MALME-3M cells at 10 uM after 48 hrs by SRB assay; conditions: read-out: GI; in short: as §1
U-251 = test: Growth inhibition of human U251 cells at 10 uM after 48 hrs by SRB assay; conditions: U-251, 48 h, read-out: GI; in short: as §1
SNB-75 = test: Growth inhibition of human SNB75 cells at 10 uM after 48 hrs by SRB assay; conditions: SNB-75, 48 h, read-out: GI; in short: as §1
SF-268 = test: Growth inhibition of human SF268 cells at 10 uM after 48 hrs by SRB assay; conditions: SF-268, 48 h, read-out: GI; in short: as §1
SW-620 = test: Growth inhibition of human SW620 cells at 10 uM after 48 hrs by SRB assay; conditions: SW-620, 48 h, read-out: GI; in short: as §1
KM12 = test: Growth inhibition of human KM12 cells at 10 uM after 48 hrs by SRB assay; conditions: KM12, 48 h, read-out: GI; in short: as §1
HT-29 = test: Growth inhibition of human HT-29 cells at 10 uM after 48 hrs by SRB assay; conditions: HT-29, 48 h, read-out: GI; in short: as §1
[8] = Growth inhibition of human HCT15 cells at 10 uM after 48 hrs by SRB assay; conditions: HCT-15, 48 h, read-out: GI; in short: as §1
HCT-116 = test: Growth inhibition of human HCT116 cells at 10 uM after 48 hrs by SRB assay; conditions: HCT-116, 48 h, read-out: GI; in short: as §1
COLO 205 = test: Growth inhibition of human COLO205 cells at 10 uM after 48 hrs by SRB assay; conditions: COLO 205, 48 h, read-out: GI; in short: as §2
NCI-H522 = test: Growth inhibition of human NCI-H522 cells at 10 uM after 48 hrs by SRB assay; conditions: NCI-H522, 48 h, read-out: GI; in short: as §1
NCI-H460 = test: Growth inhibition of human NCI-H460 cells at 10 uM after 48 hrs by SRB assay; conditions: NCI-H460, 48 h, read-out: GI; in short: as §1
NCI-H23 = test: Growth inhibition of human NCI-H23 cells at 10 uM after 48 hrs by SRB assay; conditions: NCI-H23, 48 h, read-out: GI; in short: as §1
[9] = Growth inhibition of human HOP92 cells at 10 uM after 48 hrs by SRB assay; conditions: HOP-92, 48 h, read-out: GI; in short: as §1
HOP-62 = test: Growth inhibition of human HOP62 cells at 10 uM after 48 hrs by SRB assay; conditions: HOP-62, 48 h, read-out: GI; in short: as §1
RPMI-8226 = test: Growth inhibition of human RPMI8226 cells at 10 uM after 48 hrs by SRB assay; conditions: RPMI-8226, 48 h, read-out: GI; in short: as §1
CCRF-CEM = test: Growth inhibition of human CCRF-CEM cells at 10 uM after 48 hrs by SRB assay; conditions: read-out: GI; in short: as §2
[10] = Growth inhibition of human OVCAR8 cells at 10 uM after 48 hrs by SRB assay; conditions: OVCAR-8, 48 h, read-out: GI; in short: as §1
SK-MEL-28 = test: Growth inhibition of human SK-MEL-28 cells at 10 uM after 48 hrs by SRB assay; conditions: SK-MEL-28, 48 h, read-out: GI; in short: as §1

For Cc1ccc(-c2nc3ccc(Cl)cc3c3nnc(S)n23)cc1, the inhibition of growth at 10 µM (T47D) was under 10%, the inhibition of growth at 10 µM [1] was under 10% and the inhibition of growth at 10 µM [2] was under 10%. For the same compound, the inhibition of growth at 10 µM (MCF7) was under 10%, the inhibition of growth at 10 µM (DU-145) was under 10% and the inhibition of growth at 10 µM (PC-3) was under 10%. It also gave an inhibition of growth at 10 µM [3] of under 10%, an inhibition of growth at 10 µM (TK-10) of 19% and an inhibition of growth at 10 µM (SN12C) of under 10%. It also gave an inhibition of growth at 10 µM (CAKI-1) of 15%, an inhibition of growth at 10 µM (ACHN) of under 10% and an inhibition of growth at 10 µM (A498) of 19%. For the same compound, the inhibition of growth at 10 µM (786-0) was under 10%, the inhibition of growth at 10 µM [4] was under 10% and the inhibition of growth at 10 µM [5] was under 10%. The inhibition of growth at 10 µM [6] was under 10%, the inhibition of growth at 10 µM [7] was under 10% and the inhibition of growth at 10 µM (SK-MEL-2) was under 10%. The inhibition of growth at 10 µM (MDA-MB-435) was under 10%, the inhibition of growth at 10 µM (M14) was under 10% and the inhibition of growth at 10 µM (Malme-3M) was under 10%. The inhibition of growth at 10 µM (U-251) was under 10%, the inhibition of growth at 10 µM (SNB-75) was under 10% and the inhibition of growth at 10 µM (SF-268) was under 10%. It also gave an inhibition of growth at 10 µM (SW-620) of under 10%, an inhibition of growth at 10 µM (KM12) of 11% and an inhibition of growth at 10 µM (HT-29) of under 10%. It also gave an inhibition of growth at 10 µM [8] of under 10%, an inhibition of growth at 10 µM (HCT-116) of under 10% and an inhibition of growth at 10 µM (COLO 205) of under 10%. The inhibition of growth at 10 µM (NCI-H522) was under 10%, the inhibition of growth at 10 µM (NCI-H460) was under 10% and the inhibition of growth at 10 µM (NCI-H23) was under 10%. For the same compound, the inhibition of growth at 10 µM [9] was under 10%, the inhibition of growth at 10 µM (HOP-62) was under 10% and the inhibition of growth at 10 µM (RPMI-8226) was under 10%. The inhibition of growth at 10 µM (CCRF-CEM) was 12%, the inhibition of growth at 10 µM [10] was under 10% and the inhibition of growth at 10 µM (SK-MEL-28) was under 10%.
